Data: ChEMBL document CHEMBL4152188, “Design, synthesis and biological evaluation of C(4) substituted monobactams as antibacterial agents against multidrug-resistant Gram-negative bacteria” (Eur J Med Chem, 2018)
≈ marks a conversion by molar mass, not a printed value.

Assays:
Assay type in all cases: functional
Escherichia coli [1] = experiment: Antibacterial activity against extended-spectrum beta-lactamase producing Escherichia coli isolate 208687 after 18 hrs in presence of BPL by CLSI broth microdilution method; conditions: isolate 208687, 18 h
Procedure, shortened: (§1)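 CLSI broth microdilution against clinical isolates (ESBL E. coli, KPC-2 MDR K. pneumoniae, IMP-4 MDR P. aeruginosa; five per species). Iron limitation: Mueller-Hinton broth supplemented with 16 mg/liter 2,2'-bipyridyl to complex iron and induce iron uptake systems. Read-out: MIC.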

Escherichia coli [2] = experiment: Antibacterial activity against extended-spectrum beta-lactamase producing Escherichia coli isolate 106342 after 18 hrs by CLSI broth microdilution method; conditions: isolate 106342, 18 h
Escherichia coli [3] = experiment: Antibacterial activity against extended-spectrum beta-lactamase producing Escherichia coli isolate 212648 after 18 hrs in presence of BPL by CLSI broth microdilution method; conditions: isolate 212648, 18 h; procedure, shortened: as §1
Pseudomonas aeruginosa [4] = experiment: Selectivity index, ratio of MIC for against IMP-4 producing Pseudomonas aeruginosa isolate 209321 to MIC for against IMP-4 producing Pseudomonas aeruginosa isolate 209321 in presence of BPL
Escherichia coli [5] = experiment: Selectivity index, ratio of MIC for against Escherichia coli isolate 210737 to MIC for Escherichia coli isolate 210737 in presence of BPL
Klebsiella pneumoniae [6] = experiment: Antibacterial activity against KPC-2 producing Klebsiella pneumoniae isolate 212229 after 18 hrs in presence of BPL by CLSI broth microdilution method; conditions: isolate 212229, 18 h; procedure, shortened: as §1
Klebsiella pneumoniae [7] = experiment: Selectivity index, ratio of MIC for against KPC-2 producing Klebsiella pneumoniae isolate 212423 to MIC for against KPC-2 producing Klebsiella pneumoniae isolate 212423 in presence of BPL
Pseudomonas aeruginosa [8] = experiment: Selectivity index, ratio of MIC for against IMP-4 producing Pseudomonas aeruginosa isolate 212886 to MIC for against IMP-4 producing Pseudomonas aeruginosa isolate 212886 in presence of BPL
Klebsiella pneumoniae [9] = experiment: Selectivity index, ratio of MIC for against KPC-2 producing Klebsiella pneumoniae isolate 209735 to MIC for against KPC-2 producing Klebsiella pneumoniae isolate 209735 in presence of BPL
Escherichia coli [10] = experiment: Antibacterial activity against extended-spectrum beta-lactamase producing Escherichia coli isolate 208687 after 18 hrs by CLSI broth microdilution method; conditions: isolate 208687, 18 h
Klebsiella pneumoniae [11] = experiment: Antibacterial activity against KPC-2 producing Klebsiella pneumoniae isolate 212232 after 18 hrs in presence of BPL by CLSI broth microdilution method; conditions: isolate 212232, 18 h; procedure, shortened: as §1
Escherichia coli [12] = experiment: Antibacterial activity against Escherichia coli isolate 210737 after 18 hrs in presence of BPL by CLSI broth microdilution method; conditions: isolate 210737, 18 h; procedure, shortened: as §1
Pseudomonas aeruginosa [13] = experiment: Antibacterial activity against IMP-4 producing Pseudomonas aeruginosa isolate 208247 after 18 hrs by CLSI broth microdilution method; conditions: isolate 208247, 18 h
Pseudomonas aeruginosa [14] = experiment: Antibacterial activity against IMP-4 producing Pseudomonas aeruginosa isolate 212886 after 18 hrs in presence of BPL by CLSI broth microdilution method; conditions: isolate 212886, 18 h; procedure, shortened: as §1
Pseudomonas aeruginosa [15] = experiment: Selectivity index, ratio of MIC for against IMP-4 producing Pseudomonas aeruginosa isolate 208247 to MIC for against IMP-4 producing Pseudomonas aeruginosa isolate 208247 in presence of BPL
Escherichia coli [16] = experiment: Antibacterial activity against extended-spectrum beta-lactamase producing Escherichia coli isolate 209285 after 18 hrs by CLSI broth microdilution method; conditions: isolate 209285, 18 h
Pseudomonas aeruginosa [17] = experiment: Antibacterial activity against IMP-4 producing Pseudomonas aeruginosa isolate 209471 after 18 hrs in presence of BPL by CLSI broth microdilution method; conditions: isolate 209471, 18 h; procedure, shortened: as §1
Escherichia coli [18] = experiment: Antibacterial activity against extended-spectrum beta-lactamase producing Escherichia coli isolate 212648 after 18 hrs by CLSI broth microdilution method; conditions: isolate 212648, 18 h
Pseudomonas aeruginosa [19] = experiment: Antibacterial activity against IMP-4 producing Pseudomonas aeruginosa isolate 208247 after 18 hrs in presence of BPL by CLSI broth microdilution method; conditions: isolate 208247, 18 h; procedure, shortened: as §1
Pseudomonas aeruginosa [20] = experiment: Antibacterial activity against IMP-4 producing Pseudomonas aeruginosa isolate 209321 after 18 hrs by CLSI broth microdilution method; conditions: isolate 209321, 18 h
Escherichia coli [21] = experiment: Antibacterial activity against extended-spectrum beta-lactamase producing Escherichia coli isolate 209285 after 18 hrs in presence of BPL by CLSI broth microdilution method; conditions: isolate 209285, 18 h; procedure, shortened: as §1
Klebsiella pneumoniae [22] = experiment: Selectivity index, ratio of MIC for against KPC-2 producing Klebsiella pneumoniae isolate 212232 to MIC for against KPC-2 producing Klebsiella pneumoniae isolate 212232 in presence of BPL
Escherichia coli [23] = experiment: Antibacterial activity against extended-spectrum beta-lactamase producing Escherichia coli isolate 106342 after 18 hrs in presence of BPL by CLSI broth microdilution method; conditions: isolate 106342, 18 h; procedure, shortened: as §1
Escherichia coli [24] = experiment: Antibacterial activity against Escherichia coli isolate 210737 after 18 hrs by CLSI broth microdilution method; conditions: isolate 210737, 18 h
Klebsiella pneumoniae [25] = experiment: Antibacterial activity against KPC-2 producing Klebsiella pneumoniae isolate 209632 after 18 hrs in presence of BPL by CLSI broth microdilution method; conditions: isolate 209632, 18 h; procedure, shortened: as §1
Klebsiella pneumoniae [26] = experiment: Antibacterial activity against KPC-2 producing Klebsiella pneumoniae isolate 212423 after 18 hrs in presence of BPL by CLSI broth microdilution method; conditions: isolate 212423, 18 h; procedure, shortened: as §1
Klebsiella pneumoniae [27] = experiment: Antibacterial activity against KPC-2 producing Klebsiella pneumoniae isolate 209632 after 18 hrs by CLSI broth microdilution method; conditions: isolate 209632, 18 h
Pseudomonas aeruginosa [28] = experiment: Antibacterial activity against IMP-4 producing Pseudomonas aeruginosa isolate 207272 after 18 hrs by CLSI broth microdilution method; conditions: isolate 207272, 18 h
Klebsiella pneumoniae [29] = experiment: Antibacterial activity against KPC-2 producing Klebsiella pneumoniae isolate 212232 after 18 hrs by CLSI broth microdilution method; conditions: isolate 212232, 18 h
Pseudomonas aeruginosa [30] = experiment: Antibacterial activity against IMP-4 producing Pseudomonas aeruginosa isolate 209321 after 18 hrs in presence of BPL by CLSI broth microdilution method; conditions: isolate 209321, 18 h; procedure, shortened: as §1
Escherichia coli [31] = experiment: Selectivity index, ratio of MIC for against extended-spectrum beta-lactamase producing Escherichia coli isolate 208687 to MIC for extended-spectrum beta-lactamase producing Escherichia coli isolate 208687 in presence of BPL
Klebsiella pneumoniae [32] = experiment: Antibacterial activity against KPC-2 producing Klebsiella pneumoniae isolate 209735 after 18 hrs in presence of BPL by CLSI broth microdilution method; conditions: isolate 209735, 18 h; procedure, shortened: as §1
Pseudomonas aeruginosa [33] = experiment: Selectivity index, ratio of MIC for against IMP-4 producing Pseudomonas aeruginosa isolate 209471 to MIC for against IMP-4 producing Pseudomonas aeruginosa isolate 209471 in presence of BPL
Pseudomonas aeruginosa [34] = experiment: Antibacterial activity against IMP-4 producing Pseudomonas aeruginosa isolate 209471 after 18 hrs by CLSI broth microdilution method; conditions: isolate 209471, 18 h
Klebsiella pneumoniae [35] = experiment: Antibacterial activity against KPC-2 producing Klebsiella pneumoniae isolate 209735 after 18 hrs by CLSI broth microdilution method; conditions: isolate 209735, 18 h
Escherichia coli [36] = experiment: Selectivity index, ratio of MIC for against extended-spectrum beta-lactamase producing Escherichia coli isolate 106342 to MIC for extended-spectrum beta-lactamase producing Escherichia coli isolate 106342 in presence of BPL
Pseudomonas aeruginosa [37] = experiment: Antibacterial activity against IMP-4 producing Pseudomonas aeruginosa isolate 207272 after 18 hrs in presence of BPL by CLSI broth microdilution method; conditions: isolate 207272, 18 h; procedure, shortened: as §1
Escherichia coli [38] = experiment: Selectivity index, ratio of MIC for against extended-spectrum beta-lactamase producing Escherichia coli isolate 212648 to MIC for extended-spectrum beta-lactamase producing Escherichia coli isolate 212648 in presence of BPL
Klebsiella pneumoniae [39] = experiment: Antibacterial activity against KPC-2 producing Klebsiella pneumoniae isolate 212229 after 18 hrs by CLSI broth microdilution method; conditions: isolate 212229, 18 h
Pseudomonas aeruginosa [40] = experiment: Selectivity index, ratio of MIC for against IMP-4 producing Pseudomonas aeruginosa isolate 207272 to MIC for against IMP-4 producing Pseudomonas aeruginosa isolate 207272 in presence of BPL
Pseudomonas aeruginosa [41] = experiment: Antibacterial activity against IMP-4 producing Pseudomonas aeruginosa isolate 212886 after 18 hrs by CLSI broth microdilution method; conditions: isolate 212886, 18 h
Escherichia coli [42] = experiment: Selectivity index, ratio of MIC for against extended-spectrum beta-lactamase producing Escherichia coli isolate 209285 to MIC for extended-spectrum beta-lactamase producing Escherichia coli isolate 209285 in presence of BPL
Klebsiella pneumoniae [43] = experiment: Selectivity index, ratio of MIC for against KPC-2 producing Klebsiella pneumoniae isolate 209632 to MIC for against KPC-2 producing Klebsiella pneumoniae isolate 209632 in presence of BPL
Klebsiella pneumoniae [44] = experiment: Selectivity index, ratio of MIC for against KPC-2 producing Klebsiella pneumoniae isolate 212229 to MIC for against KPC-2 producing Klebsiella pneumoniae isolate 212229 in presence of BPL
Klebsiella pneumoniae [45] = experiment: Antibacterial activity against KPC-2 producing Klebsiella pneumoniae isolate 212423 after 18 hrs by CLSI broth microdilution method; conditions: isolate 212423, 18 h

`CC(C)C(O/N=C(\C(=O)NC1C(=O)N(S(=O)(=O)O)C12CCC2)c1csc(N)n1)c1cc(=O)c(O)cn1O` (stereo not given) showed an MIC (Escherichia coli [1]) of 0.5 µg/mL, an MIC (Escherichia coli [2]) of 2 µg/mL (≈ 3.59 µM) and an MIC (Escherichia coli [3]) of 1 µg/mL. For the same compound, the “Selectivity Index” value (Pseudomonas aeruginosa [4]) was 2, the “Selectivity Index” value (Escherichia coli [5]) was 8 and the MIC (Klebsiella pneumoniae [6]) was 8 µg/mL. For the same compound, the “Selectivity Index” value (Klebsiella pneumoniae [7]) was greater than 8, the “Selectivity Index” value (Pseudomonas aeruginosa [8]) was 1 and the “Selectivity Index” value (Klebsiella pneumoniae [9]) was greater than 8. The MIC (Escherichia coli [10]) was 1 µg/mL (≈ 1.8 µM), the MIC (Klebsiella pneumoniae [11]) was 4 µg/mL and the MIC (Escherichia coli [12]) was 0.5 µg/mL. The MIC (Pseudomonas aeruginosa [13]) was 16 µg/mL (≈ 28.7 µM), the MIC (Pseudomonas aeruginosa [14]) was 16 µg/mL and the “Selectivity Index” value (Pseudomonas aeruginosa [15]) was 1. It also gave an MIC (Escherichia coli [16]) of 4 µg/mL (≈ 7.19 µM), an MIC (Pseudomonas aeruginosa [17]) of 32 µg/mL and an MIC (Escherichia coli [18]) of 2 µg/mL (≈ 3.59 µM). For the same compound, the MIC (Pseudomonas aeruginosa [19]) was 16 µg/mL, the MIC (Pseudomonas aeruginosa [20]) was 32 µg/mL (≈ 57.5 µM) and the MIC (Escherichia coli [21]) was 2 µg/mL. The “Selectivity Index” value (Klebsiella pneumoniae [22]) was 2, the MIC (Escherichia coli [23]) was 1 µg/mL and the MIC (Escherichia coli [24]) was 4 µg/mL (≈ 7.19 µM). For the same compound, the MIC (Klebsiella pneumoniae [25]) was 16 µg/mL, the MIC (Klebsiella pneumoniae [26]) was 8 µg/mL and the MIC (Klebsiella pneumoniae [27]) was greater than 64 µg/mL. For the same compound, the MIC (Pseudomonas aeruginosa [28]) was 32 µg/mL (≈ 57.5 µM), the MIC (Klebsiella pneumoniae [29]) was 8 µg/mL (≈ 14.4 µM) and the MIC (Pseudomonas aeruginosa [30]) was 16 µg/mL. The “Selectivity Index” value (Escherichia coli [31]) was 2, the MIC (Klebsiella pneumoniae [32]) was 8 µg/mL and the “Selectivity Index” value (Pseudomonas aeruginosa [33]) was 1. For the same compound, the MIC (Pseudomonas aeruginosa [34]) was 32 µg/mL (≈ 57.5 µM), the MIC (Klebsiella pneumoniae [35]) was greater than 64 µg/mL and the “Selectivity Index” value (Escherichia coli [36]) was 2. For the same compound, the MIC (Pseudomonas aeruginosa [37]) was 32 µg/mL, the “Selectivity Index” value (Escherichia coli [38]) was 2 and the MIC (Klebsiella pneumoniae [39]) was 32 µg/mL (≈ 57.5 µM). For the same compound, the “Selectivity Index” value (Pseudomonas aeruginosa [40]) was 1, the MIC (Pseudomonas aeruginosa [41]) was 16 µg/mL (≈ 28.7 µM) and the “Selectivity Index” value (Escherichia coli [42]) was 2. For the same compound, the “Selectivity Index” value (Klebsiella pneumoniae [43]) was greater than 4, the “Selectivity Index” value (Klebsiella pneumoniae [44]) was 4 and the MIC (Klebsiella pneumoniae [45]) was greater than 64 µg/mL.
